The IC50 is the point on the concentration scale where inhibition reaches its midpoint. For orientation: inhibition means the relative decrease from the control value, in per cent.

One test has as its system K562. The experiment in a line: Cytotoxicity against human K562 cells in presence of 10% fetal bovine serum. The test is classed as functional, cell-based. In outline:
(§1)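 Cells cultured per supplier's instructions and seeded at 2–4 × 10⁴ cells per well. On day 2 the medium was replaced with medium containing graded compound concentrations. On day 4 cell counting kit-8 was added for a further 4 h, and absorbance was read at 450 nm. Values are 50% inhibitory concentrations, given as mean from three experiments run in triplicate.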

Another test has as its system HCT-15. The experiment in a line: Cytotoxicity against human HCT15 cells in presence of 10% fetal bovine serum. The test is classed as functional, cell-based. In outline: as §1
For a further test, the system named is DU-145. In words: Cytotoxicity against human DU145 cells in presence of 10% fetal bovine serum. The test is classed as functional, cell-based. The method, boiled down:
as §1

For another test, the system named is MCF7. The experiment in a line: Cytotoxicity against human MCF7 cells in presence of 10% fetal bovine serum. The test is classed as functional. The method, boiled down: as §1
Test [1] has as its target DNA topoisomerase 2-alpha (Homo sapiens) (UniProt P11388). In words: Inhibition of human recombinant DNA topoisomerase 2 assessed as inhibition of relaxation of supercoiled pBR322 DNA at 100 uM by agarose gel electrophoresis. The method, boiled down:
(§2)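 pBR322 DNA was incubated with two units of human topo IIα, with or without compound (DMSO stocks at 20 mM), in 10 mM Tris–HCl pH 7.9 with 50 mM NaCl, 5 mM MgCl₂, 1 mM EDTA, 1 mM ATP and BSA, for 30 min at 30 °C. The reaction was stopped with EDTA and run on 1% agarose in TAE at 25 V for 4 h. Gels were stained with ethidium bromide, and supercoiled DNA was quantified under UV.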

Test [2] concerns the target T1, DNA topoisomerase 1 (Homo sapiens) (UniProt P11387).
T1 sequence (whole entry): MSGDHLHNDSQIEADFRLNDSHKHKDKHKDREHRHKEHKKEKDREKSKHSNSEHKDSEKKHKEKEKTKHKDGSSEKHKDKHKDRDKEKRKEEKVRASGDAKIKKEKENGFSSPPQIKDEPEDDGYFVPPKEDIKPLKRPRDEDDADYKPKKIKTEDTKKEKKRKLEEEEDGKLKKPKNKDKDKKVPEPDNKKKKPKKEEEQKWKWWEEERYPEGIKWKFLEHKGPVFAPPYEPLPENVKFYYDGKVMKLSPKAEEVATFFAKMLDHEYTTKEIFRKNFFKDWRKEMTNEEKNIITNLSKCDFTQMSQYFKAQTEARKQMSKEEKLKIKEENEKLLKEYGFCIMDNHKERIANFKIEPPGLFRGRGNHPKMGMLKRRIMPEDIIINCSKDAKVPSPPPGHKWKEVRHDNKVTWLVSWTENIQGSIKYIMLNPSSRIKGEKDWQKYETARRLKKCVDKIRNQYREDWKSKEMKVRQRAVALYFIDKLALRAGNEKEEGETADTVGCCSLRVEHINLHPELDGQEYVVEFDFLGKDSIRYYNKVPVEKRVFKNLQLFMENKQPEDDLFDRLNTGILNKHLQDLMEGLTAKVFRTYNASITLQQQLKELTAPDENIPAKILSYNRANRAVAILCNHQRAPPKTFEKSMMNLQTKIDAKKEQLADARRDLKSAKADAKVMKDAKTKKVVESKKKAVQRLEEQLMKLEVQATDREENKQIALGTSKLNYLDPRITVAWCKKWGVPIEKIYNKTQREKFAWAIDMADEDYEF
In words: Inhibition of human recombinant topoisomerase 1 assessed as inhibition of relaxation of supercoiled pBR322 DNA at 100 uM by agarose gel electrophoresis. The method, boiled down: (§3)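 100 ng pBR322 DNA was incubated with 0.4 units of recombinant human topo I, with or without compound (DMSO stocks at 20 mM), for 30 min at 37 °C in 10 mM Tris–HCl pH 7.9, 150 mM NaCl, 0.1% BSA, 1 mM spermidine and 5% glycerol. The reaction was stopped with sarkosyl/bromophenol blue/glycerol and run on 1% agarose in TAE at 15 V for 7 h. Relaxation was read from ethidium bromide staining.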

A further test has as its system HeLa. The experiment in a line: Cytotoxicity against human HeLa cells in presence of 10% fetal bovine serum. It is filed as functional, cell-based. The method, boiled down:
as §1

For test [3], the target named is DNA topoisomerase 2-alpha (Homo sapiens) (UniProt P11388). In words: Inhibition of human recombinant DNA topoisomerase 2 assessed as inhibition of relaxation of supercoiled pBR322 DNA at 20 uM by agarose gel electrophoresis. The method, boiled down: as §2
Sequence of DNA topoisomerase 2-alpha (Homo sapiens) (P11388 whole entry): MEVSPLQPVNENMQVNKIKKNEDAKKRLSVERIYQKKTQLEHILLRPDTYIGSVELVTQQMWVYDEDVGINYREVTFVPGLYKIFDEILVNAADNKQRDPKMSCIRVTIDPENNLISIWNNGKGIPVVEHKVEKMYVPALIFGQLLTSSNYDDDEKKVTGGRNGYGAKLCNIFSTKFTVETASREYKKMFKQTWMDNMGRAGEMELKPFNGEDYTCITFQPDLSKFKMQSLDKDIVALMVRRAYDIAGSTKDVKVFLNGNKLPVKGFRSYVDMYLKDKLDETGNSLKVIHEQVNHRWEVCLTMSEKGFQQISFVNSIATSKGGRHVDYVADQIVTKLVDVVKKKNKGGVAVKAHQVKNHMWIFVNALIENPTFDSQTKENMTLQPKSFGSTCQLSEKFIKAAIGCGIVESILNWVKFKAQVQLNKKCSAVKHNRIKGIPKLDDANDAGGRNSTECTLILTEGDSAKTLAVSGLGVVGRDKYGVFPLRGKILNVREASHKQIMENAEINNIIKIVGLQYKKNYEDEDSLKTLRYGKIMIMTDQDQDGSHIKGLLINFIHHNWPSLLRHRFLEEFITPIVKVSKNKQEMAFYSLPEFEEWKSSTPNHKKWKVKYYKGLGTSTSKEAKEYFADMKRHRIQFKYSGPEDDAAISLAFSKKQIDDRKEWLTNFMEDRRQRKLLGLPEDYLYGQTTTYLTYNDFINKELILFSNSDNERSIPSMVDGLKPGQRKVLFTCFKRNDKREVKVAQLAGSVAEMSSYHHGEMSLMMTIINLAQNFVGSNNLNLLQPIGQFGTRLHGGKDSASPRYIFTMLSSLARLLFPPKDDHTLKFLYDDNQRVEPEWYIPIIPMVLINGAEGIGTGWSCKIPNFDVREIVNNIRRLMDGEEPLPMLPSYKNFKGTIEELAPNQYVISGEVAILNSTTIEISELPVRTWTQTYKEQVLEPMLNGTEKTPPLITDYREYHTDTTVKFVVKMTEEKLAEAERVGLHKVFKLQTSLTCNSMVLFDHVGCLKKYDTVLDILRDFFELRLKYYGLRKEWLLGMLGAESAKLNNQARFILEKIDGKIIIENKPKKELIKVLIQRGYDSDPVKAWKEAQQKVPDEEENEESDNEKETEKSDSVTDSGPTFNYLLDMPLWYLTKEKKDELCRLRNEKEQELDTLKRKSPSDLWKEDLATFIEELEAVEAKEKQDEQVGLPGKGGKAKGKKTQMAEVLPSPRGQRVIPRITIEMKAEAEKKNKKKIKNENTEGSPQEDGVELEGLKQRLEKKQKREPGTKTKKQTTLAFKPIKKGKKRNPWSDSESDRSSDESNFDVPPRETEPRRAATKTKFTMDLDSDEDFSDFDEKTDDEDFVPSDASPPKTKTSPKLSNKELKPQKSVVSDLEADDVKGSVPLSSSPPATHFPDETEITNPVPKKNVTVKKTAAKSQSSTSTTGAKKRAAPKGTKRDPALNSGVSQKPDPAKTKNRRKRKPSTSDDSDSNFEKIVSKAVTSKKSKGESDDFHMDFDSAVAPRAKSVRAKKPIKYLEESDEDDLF
Test [4] deals with T1, DNA topoisomerase 1 (Homo sapiens). In words: Inhibition of human recombinant topoisomerase 1 assessed as inhibition of relaxation of supercoiled pBR322 DNA at 20 uM by agarose gel electrophoresis. In outline: as §3

As to `COc1cccc2c1C(=O)c1c(O)c3c(c(O)c1C2=O)C[C@@](O)(C(=O)CO)C[C@@H]3O[C@H]1C[C@H](N)[C@H](O)[C@H](C)O1.Cl` [DOXORUBICIN HYDROCHLORIDE], the IC50 in the test on K562 was 2.45 µM; with HCT-15 it was 2.32 µM; in the test with DU-145, 1.98 µM; in the test on MCF7, 1.25 µM.

In the case of `Clc1ccc(-c2cc(-c3cccnc3)nc(-c3ccsc3)c2)o1`, the inhibition in test [1] is 86.5%; in test [2], 0%; in [3], 60.8%. The IC50 was 21.7 µM with K562; over 50 µM in the test with HCT-15; over 50 µM with HeLa; 21.6 µM in the test with DU-145; over 50 µM in the test on MCF7.

As for `Clc1ccc(-c2cc(-c3ccc(Cl)o3)cc(-c3cccs3)n2)cc1`, the inhibition in [1] amounted to 42.5%; in test [2], 38.9%; in [3] it was 38.1%; in test [4] it was 6.3%. The IC50 in the test on K562 worked out at 20.9 µM; in the test with HCT-15 it was 14.2 µM; with HeLa, 21.3 µM; with DU-145, 19.2 µM; in the test with MCF7 it was 2.45 µM.

`Clc1ccc(-c2cc(-c3ccoc3)cc(-c3cccs3)n2)cc1`: the inhibition is 30.2% in test [1] and 0% in [2]. Further, the IC50 came out at 21.1 µM in the test with K562; 50 µM in the test on HCT-15; 5.53 µM in the test on HeLa; 21.1 µM in the test on DU-145; 29.1 µM in the test with MCF7.

For the compound `Cc1cccc(-c2cc(-c3ccc(Cl)o3)cc(-c3ccsc3)n2)c1`, the inhibition in test [1] was 64.1%; in test [2], 7.5%; in [3], 56.7%. The IC50 in the test on K562 was 20.2 µM; with HCT-15 it was 21.7 µM; in the test with HeLa, 20.3 µM; with DU-145, 17.9 µM; in the test with MCF7 it was 1.28 µM.

In the case of `Clc1ccc(-c2cc(-c3ccsc3)nc(-c3ccccn3)c2)o1`, the inhibition in [1] came to 63.1%; in test [2], 0%; in [3] it was 60.9%. In addition, the IC50 with K562 was 21.9 µM; with HCT-15 it was over 50 µM; with HeLa, 22.5 µM; in the test with DU-145, 10.9 µM; in the test on MCF7, 21 µM.

For `Clc1ccc(-c2cc(-c3ccsc3)nc(-c3ccccc3Cl)c2)o1`, the inhibition amounted to 64.1% in test [1], 0% in [2] and 59.5% in test [3]. In addition, the IC50 in the test on K562 is 17.2 µM; in the test on HCT-15 it was 4.57 µM; with HeLa it was 8.07 µM; with DU-145 it was 19.3 µM; in the test on MCF7, 1.71 µM.

As for `Clc1ccc(-c2cc(-c3ccco3)cc(-c3cccs3)n2)cc1`, the figures for the inhibition in test [1] and in [2] were 31.4% and 2.7%, respectively. Also, the IC50 with K562 was over 100 µM; with HCT-15, over 100 µM; in the test on HeLa, 32.7 µM; in the test with DU-145 it was over 100 µM; in the test on MCF7 it was 24.6 µM.

Take `Cc1ccc(-c2cc(-c3ccc(Cl)o3)cc(-c3cccs3)n2)cc1`: the results for the inhibition in test [1], in test [2] and in test [4] were 21.8%, 41.8% and 9.3%, respectively. For the same compound, the IC50 came out at 21.5 µM in the test with K562; 9.89 µM in the test with HCT-15; 16.3 µM in the test with HeLa; 19.3 µM in the test on DU-145; 1.33 µM in the test with MCF7.

Turning to `Cc1ccccc1-c1cc(-c2ccc(Cl)o2)cc(-c2ccsc2)n1`, the values for the inhibition in test [1], in test [2] and in [3] were 59.6%, 6.7% and 46.3%, respectively. The IC50 stood at 18.4 µM with K562; 4.63 µM in the test with HCT-15; 9.77 µM with HeLa; 24.8 µM with DU-145; 1.23 µM in the test on MCF7.

Turning to `Cc1ccc(-c2cc(-c3ccoc3)cc(-c3ccsc3)n2)cc1`, the inhibition in [1] was 14.2%; in test [2], 13.2%. Moreover, the IC50 in the test on K562 was determined as 47.8 µM; with HCT-15, 44.8 µM; in the test on HeLa it was 1.47 µM; in the test on DU-145 it was 13 µM; in the test on MCF7, 9.32 µM.

For `Cc1ccc(-c2cc(-c3ccc(Cl)o3)cc(-c3ccsc3)n2)o1`, the inhibition in [1] was 62.6%; in [2], 9.1%; in test [3], 34.7%. The IC50 is 23.3 µM in the test on K562; over 50 µM in the test with HCT-15; over 50 µM in the test on HeLa; 18.5 µM in the test with DU-145; 1.42 µM with MCF7.

Regarding `COc1cc([C@@H]2c3cc4c(cc3[C@@H](O[C@@H]3O[C@@H]5CO[C@@H](C)O[C@H]5[C@H](O)[C@H]3O)[C@H]3COC(=O)[C@H]23)OCO4)cc(OC)c1O` [ETOPOSIDE], the IC50 was found to be 2.84 µM in the test on K562; 1.29 µM with HCT-15; 1.57 µM in the test on HeLa; 2.45 µM in the test with DU-145; 1.66 µM in the test on MCF7.

On to `Clc1cccc(-c2cc(-c3ccc(Cl)o3)cc(-c3ccsc3)n2)c1`, for which the inhibition in [1] came out at 75.9%; in test [2], 0%; in test [3], 75.4%. The IC50 in the test on K562 came to 23 µM; with HCT-15 it was 13.7 µM; in the test on HeLa, 8.71 µM; in the test with DU-145 it was 10.4 µM; with MCF7 it was 4.26 µM.

As for `Clc1ccc(-c2cc(-c3ccsc3)nc(-c3ccco3)c2)o1`, the figures for the inhibition in [1], in test [2] and in test [3] were 78.6%, 8.2% and 63.8%, respectively. Moreover, the IC50 in the test with K562 was 22.4 µM; with HCT-15 it was over 50 µM; with HeLa, over 50 µM; with DU-145, 18.9 µM; in the test with MCF7, 21.3 µM.

Regarding `Cc1ccc(-c2cc(-c3ccc(Cl)o3)cc(-c3ccsc3)n2)cc1`, the results for the inhibition in test [1], in test [2] and in [3] were 78.9%, 2.6% and 70.2%, respectively. In addition, the IC50 with K562 stood at 19.9 µM; with HCT-15, 7.41 µM; in the test on HeLa, 16.2 µM; in the test with DU-145, 21.2 µM; with MCF7 it was 0.63 µM.

With `CC[C@@]1(O)C(=O)OCc2c1cc1n(c2=O)Cc2cc3ccccc3nc2-1` [CAMPTOTHECIN], the IC50 in the test with K562 is 0.08 µM; in the test on HCT-15, 0.64 µM; with HeLa, 0.63 µM; in the test on DU-145, 0.94 µM; in the test on MCF7 it was 0.05 µM.

On to `Clc1ccc(-c2cc(-c3ccco3)nc(-c3cccs3)c2)o1`, for which the inhibition in [1] worked out at 38.5%; in test [2], 16%; in [3], 25.5%. Also, the IC50 is 16 µM in the test on K562; over 50 µM in the test with HCT-15; 18.8 µM in the test on HeLa; 21.8 µM in the test with DU-145; 5.27 µM in the test on MCF7.

As for `Clc1ccc(-c2cc(-c3ccoc3)cc(-c3ccsc3)n2)cc1`, the inhibition in test [1] is 20.5%; in test [2] it was 0%. Also, the IC50 in the test on K562 is 0.73 µM; in the test with HCT-15, over 100 µM; with HeLa, 4.14 µM; in the test with DU-145 it was 37.6 µM; in the test with MCF7, 56.1 µM.

Turning to `Clc1ccc(-c2cc(-c3cccnc3)nc(-c3cccs3)c2)o1`, the inhibition in test [1] turned out to be 51.5%; in [2], 25.8%; in test [3], 30.9%. In addition, the IC50 with K562 is 22.3 µM; with HCT-15 it was 1.24 µM; in the test on HeLa, 14.6 µM; in the test on DU-145, 13 µM; in the test on MCF7, 2.87 µM.

These data come from ChEMBL document CHEMBL1157645, “Synthesis of 2-(thienyl-2-yl or -3-yl)-4-furyl-6-aryl pyridine derivatives and evaluation of their topoisomerase I and II inhibitory activity, cytotoxicity, and structure-activity relationship” (Bioorg Med Chem, 2010).
